Measurements taken from article PMC3772642 (Nature, 2009).
No end group written: not given here. *: point of attachment. Dansyl = CN(C)c1cccc2c(S(=O)(=O)*)cccc12; Me3 = trimethyl-lysine, K(Me3)

Experiments:
[1] = biological target: ΔEed (Homo sapiens, UniProt O75530, M370T); assay: crystal structure of ΔEed with ligand; format: binding; conditions: crystallisation additive 0.6–0.7 M NDSB-195, 4.0–4.1 M formate
Summary of the method: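 ΔEed carrying Met-370Thr was purified by size exclusion (50 mM Tris-HCl pH 8.7, 150 mM NaCl, 3 mM TCEP) and held at 1.5 mg/ml with peptide at 7-fold molar excess, 15 mM TCEP. Hanging-drop vapour diffusion was run at 18 °C, mixing equal volumes with 3.7–3.9 M formate. Apo ΔEed (2.5 mg/ml) used 4.0–4.1 M formate with 0.6–0.7 M NDSB-195.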

[2] = tested on: chromatin trimethylated on H3K9; assay: pull-down, chromatin trimethylated on H3K9; format: binding; conditions: 2 ug chromatin, 2 ug protein or complex, 2 hours at 4 C, western blot
Summary of the method: (§1)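 Recombinant histones were made in E. coli, assembled into octamers and formed into chromatin by salt dialysis, then purified on an agarose column. Chromatin (2 ug) was incubated with 2 ug Sf9-reconstituted PRC2-Ezh2 in 50 mM Tris pH 8.0, 50 mM NaCl, 1 mM EDTA, 0.1% NP40 with M2 beads for 2 h at 4 °C. Beads were washed, eluted in SDS loading buffer and analysed by western blot against a beads-only control.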

[3] = tested on: chromatin reconstituted with histones containing the different levels of H3K36 methylation; assay: pull-down, H3K36 methylated chromatin; format: binding; conditions: NiNta pull-down, Fig. S8
Summary of the method: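 Chromatin arrays were built from recombinant histones carrying single chemically installed methyl-lysine analogs, assembled into octamers, formed by salt dialysis and cleared of free histone on an agarose column. 2 ug chromatin was incubated with 2 ug full-length His-tagged Eed in 50mM Tris pH8.0, 50mM NaCl, 1 mM EDTA, 0.1% NP40 for 2 hours at 4°C with NiNta beads. Beads were washed extensively, eluted in SDS loading buffer and analysed by western blot.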

[4] = tested on: nucleosomes; assay: pull-down, nucleosomes; format: binding; conditions: methylated or unmodified nucleosomes, not separated
Summary of the method: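 Reconstituted chromatin arrays (salt dialysis, agarose-column purified to remove free histone) at 2 ug were incubated with 2 ug protein or complex in 50mM Tris pH8.0, 50mM NaCl, 1 mM EDTA, 0.1% NP40 for 2 hours at 4°C. Capture was on NiNta beads for Eed or M2 beads for PRC2. After extensive washing, beads were eluted in SDS loading buffer and analysed by western blot.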

[5] = tested on: unmodified chromatin; assay: pull-down, unmodified chromatin; format: binding; conditions: M2-Beads pull-down, 2 hours at 4 C, western blot
Summary of the method: as §1

[6] = biological target: truncated version of Eed (residues 77 to 441), ΔEed (UniProt O75530); assay: other fluorescence titration
[7] = biological target: truncated version of Eed (residues 77 to 441), ΔEed (UniProt O75530 78-441, Met-370Thr); assay: other fluorescence titration

CC[N+](C)(C)CCCS(=O)(=O)[O-] [NDSB-195]
electron density in central pocket of ΔEed [1]: able to build into the extra electron density

Eed: full-length His-tagged Eed protein
interaction with chromatin trimethylated on H3K9 [2]: did bind
interaction with H3K36 methylated chromatin [3]: not able to interact

PRC2 Eed (Phe-97Ala): mutant PRC2 complex containing Eed (Phe-97Ala)
interaction with nucleosomes [4]: does not show binding to chromatin

PRC2 Eed (Tyr-365Ala): mutant PRC2 complex containing Eed (Tyr-365Ala)
interaction with nucleosomes [4]: does not show binding to chromatin

PRC2: PRC2 complex purified from insect cells co-infected with baculovirus expressing each of the subunits
interaction with chromatin trimethylated on H3K9 [2]: bound significantly tighter
interaction with unmodified chromatin [5]: displayed some binding

R26A of H3K27me3 peptide
fold reduction of binding against the H3K27me3 peptide [6]: 1.5 fold

ΔEed: truncated version of Eed (residues 77 to 441)
interaction with nucleosomes [4]: failed to interact with nucleosomes

KKKARK(Me3)SAGAAK(Dansyl) (not fully specified; printed as KKKARK(Me3)SAGAAK-dansyl) [dansyl labelled peptide KKKARK(Me3)SAGAAK-dansyl]
binding result [7]: binds
